Series [1] deals with T1, Muscarinic acetylcholine receptor M3 (Homo sapiens, UniProt P20309). The series is described as follows: Antagonist potency at human muscarinic acetylcholine M3 receptor expressed in CHO cells assessed as inhibition of Ach-induced calcium mobilization by FLIPR analysis relative to control. The series is classed as functional, cell-based. As to conditions: for Kb: read-out: pA2 (converted). Summed up: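 Human M3 receptor in CHO cells, ACh-stimulated calcium mobilization by FLIPR. pA2 derived from the ratio of the ACh EC50 with and without antagonist. Run only where the IC50 was below 10 nM. Values above 11 could not be determined accurately.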
Target sequence in this assay (P20309 whole entry): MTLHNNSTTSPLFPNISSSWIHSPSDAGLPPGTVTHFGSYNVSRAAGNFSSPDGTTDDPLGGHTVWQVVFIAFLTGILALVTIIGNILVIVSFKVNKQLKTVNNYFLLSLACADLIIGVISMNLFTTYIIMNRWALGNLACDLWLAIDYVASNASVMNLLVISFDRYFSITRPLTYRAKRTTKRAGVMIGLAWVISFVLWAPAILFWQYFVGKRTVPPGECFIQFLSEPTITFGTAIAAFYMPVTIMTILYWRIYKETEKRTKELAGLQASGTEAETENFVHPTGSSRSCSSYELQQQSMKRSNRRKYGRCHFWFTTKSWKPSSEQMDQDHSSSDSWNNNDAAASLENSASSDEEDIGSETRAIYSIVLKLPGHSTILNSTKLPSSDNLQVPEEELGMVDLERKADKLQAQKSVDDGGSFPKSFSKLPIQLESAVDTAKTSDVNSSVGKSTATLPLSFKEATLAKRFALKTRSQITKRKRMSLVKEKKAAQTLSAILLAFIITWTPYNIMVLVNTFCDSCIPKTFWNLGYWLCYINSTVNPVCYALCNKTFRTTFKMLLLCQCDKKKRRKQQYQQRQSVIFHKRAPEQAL

For series [2], the target named is T1, Muscarinic acetylcholine receptor M3. The series is described as follows: Antagonist activity at human muscarinic acetylcholine M3 receptor expressed in CHO cells assessed as inhibition of Ach-induced calcium mobilization by FLIPR analysis. The series is classed as functional, cell-based. Summed up: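 Calcium mobilization read by standard FLIPR protocol. IC50 in nM, mean of two or more independent assays.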
Target sequence in this assay (P20309 whole entry): as above
(Calcium flux is commonly read through the fluorescence of an indicator in the cells.)

Series [3] has the same target.
Target sequence in this assay (P20309 whole entry, looked up): as the sequence (P20309 whole entry) above
Series [4] relates to Mus musculus. As to the kind of experiment: Bronchoprotective activity in mouse against methacholine-induced bronchoconstriction assessed as time duration of bronchoprotection at 0.05 ug administered intranasally. The class given is functional. A digest of the protocol:
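Conscious mice, methacholine-induced bronchoconstriction. Duration of bronchoprotection taken as the time to 50% loss of maximum protection.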

Series [5] has as its target T2, Muscarinic acetylcholine receptor M2 (Homo sapiens, UniProt P08172).
T2 sequence (P08172 whole entry): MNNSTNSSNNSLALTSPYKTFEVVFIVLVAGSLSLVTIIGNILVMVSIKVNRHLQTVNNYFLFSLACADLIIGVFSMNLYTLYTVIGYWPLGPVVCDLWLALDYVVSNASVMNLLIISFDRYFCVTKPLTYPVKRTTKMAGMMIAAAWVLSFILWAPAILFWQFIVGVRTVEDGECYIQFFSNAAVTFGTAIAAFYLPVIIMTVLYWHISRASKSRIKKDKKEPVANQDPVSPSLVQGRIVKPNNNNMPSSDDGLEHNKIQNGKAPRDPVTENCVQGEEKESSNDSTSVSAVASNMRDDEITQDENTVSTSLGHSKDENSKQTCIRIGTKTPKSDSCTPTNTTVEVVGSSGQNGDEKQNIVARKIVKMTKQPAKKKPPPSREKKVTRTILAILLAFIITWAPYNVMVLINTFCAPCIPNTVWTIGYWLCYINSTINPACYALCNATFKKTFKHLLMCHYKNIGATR
The series is described as follows: Displacement of [3H]-N-methyl scopolamine from muscarinic acetylcholine M2 receptor expressed in CHO cell membrane. The class given is cell membranes. A digest of the protocol: (§1)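 Membranes from CHO cells, SPA-format radioligand binding against 0.5 nM [3H]-N-methyl scopolamine. Values are the mean of three independent assays.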
(In general: Displacement assays read how much labelled ligand stays bound in the presence of the test substance.)

For series [6], the system named is Mus musculus. As to the kind of experiment: Antagonist potency at muscarinic acetylcholine M3 receptor in intranasally dosed mouse assessed as inhibition of Mch-induced bronchoconstriction. The class given is functional. Summed up:
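Conscious mice challenged with methacholine to induce bronchoconstriction. ED50 expressed as µg per mouse, n = 1.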

The subject of the next series is Rattus norvegicus. As to the kind of experiment: Oral bioavailability in rat at 2 mg/kg. As to conditions: in vivo, BLD = below limit of detection. The series is classed as ADME, organism-based. Summed up: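 Rats dosed orally at 2 mg/kg. Percent bioavailability calculated from plasma levels.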
Series [7] addresses T3, Muscarinic acetylcholine receptor M1 (Homo sapiens, UniProt P11229).
T3 sequence (P11229 whole entry): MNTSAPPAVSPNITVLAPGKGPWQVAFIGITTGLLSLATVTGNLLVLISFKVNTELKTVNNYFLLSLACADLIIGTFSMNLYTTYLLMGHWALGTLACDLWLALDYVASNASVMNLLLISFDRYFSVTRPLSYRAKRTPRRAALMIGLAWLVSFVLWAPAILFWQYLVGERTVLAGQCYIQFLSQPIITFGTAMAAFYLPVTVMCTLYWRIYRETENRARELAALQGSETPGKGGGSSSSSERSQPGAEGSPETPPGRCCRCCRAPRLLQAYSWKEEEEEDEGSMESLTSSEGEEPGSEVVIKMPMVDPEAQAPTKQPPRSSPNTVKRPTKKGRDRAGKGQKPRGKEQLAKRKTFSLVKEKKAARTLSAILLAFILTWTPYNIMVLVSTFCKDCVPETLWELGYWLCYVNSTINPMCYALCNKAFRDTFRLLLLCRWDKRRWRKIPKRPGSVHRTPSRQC
As to the kind of experiment: Displacement of [3H]-N-methyl scopolamine from muscarinic acetylcholine M1 receptor expressed in CHO cell membrane. The class given is cell membranes. Summed up: as §1

Series [8] can be described thus: Plasma clearance in rat at 1 mg/kg, iv. The class given is ADME, organism-based. Further details: dose 1 mg/kg, route intravenous. A digest of the protocol: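 Rats dosed iv at 1 mg/kg. Systemic plasma clearance in ml/min/kg.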
Series [9] has as its target T1, Muscarinic acetylcholine receptor M3. As to the kind of experiment: Displacement of [3H]-N-methyl scopolamine from muscarinic acetylcholine M3 receptor expressed in CHO cell membrane. The class given is cell membranes. Summed up:
as §1
Target sequence in this assay (P20309 whole entry): as the sequence (P20309 whole entry) above

The structures appear in SMILES notation. Active and inactive are the calls of the source. The rule behind the calls is not given here. Bounds are passed on as bounds.

The IC50 is the concentration at which inhibition is half-maximal. `COCC[N+]1(C)[C@@H]2CC[C@H]1C[C@@H](CC(C#N)(c1ccccc1)c1ccccc1)C2` (mixture of isomers): the Kb in series [1] was 0.501 nM. In [2], the IC50 is less than 10 nM.

On to `C[N+]1(CC2CCCCC2)[C@@H]2CC[C@H]1C[C@@H](CC(C#N)(c1ccccc1)c1ccccc1)C2` (mixture of isomers), for which the IC50 in [2] is 89.6 nM.

Regarding `C=CCCCC[N@+]1(C)C2CCC1C[C@@H](CC(C#N)(c1ccccc1)c1ccccc1)C2`, the IC50 in series [2] amounted to 32 nM.

In the case of `C[N@+]1(CCCc2ccccc2)C2CCC1C[C@@H](CC(C#N)(c1ccccc1)c1ccccc1)C2`, the Kb in series [1] is less than 0.01 nM. Also, the concentration for half-maximal inhibition (IC50) in series [2] is less than 10 nM.

As to `C[N@+]1(CCOc2ccccc2)C2CCC1C[C@@H](CC(C#N)(c1ccccc1)c1ccccc1)C2`, the Kb in [1] is less than 0.01 nM. Besides, in series [2], the IC50 was less than 10 nM.

In the case of `C[N+]1(CCCC#N)[C@@H]2CC[C@H]1C[C@@H](CC(C#N)(c1ccccc1)c1ccccc1)C2` (mixture of isomers), the Kb in series [1] is 0.158 nM. Further, the half-maximal inhibitory concentration (IC50) in series [2] was less than 10 nM.

With `CCCCCCCCCCCC[N+]1(C)[C@@H]2CC[C@H]1C[C@H](CC(C#N)(c1ccccc1)c1ccccc1)C2` (mixture of isomers), in series [2], the IC50 stood at 64 nM.

For the compound `C[N@+]1(CC2CC2)C2CCC1C[C@@H](CC(C#N)(c1ccccc1)c1ccccc1)C2`, in [1], the Kb is 0.0251 nM. In [2], the half-inhibitory concentration (IC50) is less than 10 nM.

What is called pA2 is a measure of antagonist potency on a negative log scale. For the compound `C=CCCCC[N@+]1(C)C2CCC1C[C@H](CC(C#N)(c1ccccc1)c1ccccc1)C2` [listing 1 of 2 here], in series [3], the pA2 result is “Active”.

Turning to `C[N+]1(CC2CC2)[C@@H]2CC[C@H]1C[C@@H](CC(C#N)(c1ccccc1)c1ccccc1)C2` (mixture of isomers), in series [1], the Kb was 0.0501 nM. Also, the IC50 in series [2] is less than 10 nM.

With `CCCCCCCC[N@+]1(C)C2CCC1C[C@H](CC(C#N)(c1ccccc1)c1ccccc1)C2`, the Kb in [1] is 0.0794 nM. Further, the IC50 in [2] is less than 10 nM.

Turning to `C[N+]1(CCC2CCCCC2)[C@@H]2CC[C@H]1C[C@@H](CC(C#N)(c1ccccc1)c1ccccc1)C2` (mixture of isomers), the IC50 in [2] was determined as 109 nM.

With `C[N@+]1(CCCOCc2ccccc2)C2CCC1C[C@@H](CC(C#N)(c1ccccc1)c1ccccc1)C2`, the Kb in series [1] is 0.0398 nM. Also, in [2], the IC50 was less than 10 nM.

With `CCCCCC[N@+]1(C)C2CCC1C[C@H](CC(C#N)(c1ccccc1)c1ccccc1)C2`, the Kb in series [1] was less than 0.01 nM. Also, the half-maximal inhibitory concentration (IC50) in series [2] is less than 10 nM.

Turning to `CCCC[N@+]1(C)C2CCC1C[C@H](CC(C#N)(c1ccccc1)c1ccccc1)C2`, in series [1], the Kb is less than 0.01 nM. In addition, the IC50 in [2] is less than 10 nM.

The term Ki denotes a dissociation constant, usually derived from enzyme kinetics or from competition with a known ligand. Low values mean a stronger hold on the target, high ones a looser hold on the target. What is called clearance is the rate of elimination divided by the concentration. High values mean a high capacity for elimination, low ones a low capacity for elimination. In the case of `C=CCCCC[N@+]1(C)C2CCC1C[C@H](CC(C#N)(c1ccccc1)c1ccccc1)C2.[Br-]`, the Time in the series with Mus musculus [4] was greater than 96 h. Further, the Ki in series [5] stood at 0.1 nM; in series [7] it was 0.12 nM; in [9], 0.16 nM. In addition, the ED50 in the series with Mus musculus [6] stood at 0.02 µg. For the same compound, the pA2 in [1] (cho) was greater than 11. In the series on Rattus norvegicus, the F entry was “BLD”. The compound also gave a clearance in series [8] of 125 mL/min/kg.

Regarding `CC[N+]1(C)[C@@H]2CC[C@H]1C[C@@H](CC(C#N)(c1ccccc1)c1ccccc1)C2` (mixture of isomers), the Kb in series [1] was 0.0501 nM. For the same compound, in series [2], the half-inhibitory concentration (IC50) is less than 10 nM.

As to `COCCOCC[N+]1(C)[C@@H]2CC[C@H]1C[C@@H](CC(C#N)(c1ccccc1)c1ccccc1)C2` (mixture of isomers), in [1], the Kb is 0.631 nM. In addition, in series [2], the IC50 is less than 10 nM.

With `C=CCCCC[N+]1(C)[C@@H]2CC[C@H]1C[C@@H](CC(C#N)(c1ccccc1)c1ccccc1)C2` (mixture of isomers), in series [2], the IC50 worked out at 85.2 nM.

On to `C[N+]1(CCO)[C@@H]2CC[C@H]1C[C@@H](CC(C#N)(c1ccccc1)c1ccccc1)C2` (mixture of isomers), for which the Kb in series [1] is 0.158 nM. The IC50 in series [2] is less than 10 nM.

Turning to `C=CC[N+]1(C)[C@@H]2CC[C@H]1C[C@@H](CC(C#N)(c1ccccc1)c1ccccc1)C2` (mixture of isomers), in series [1], the Kb was 1.26 nM. In addition, the IC50 in series [2] was less than 10 nM.

In the case of `C[N@+]1(CC2CC2)C2CCC1C[C@H](CC(C#N)(c1ccccc1)c1ccccc1)C2`, in series [2], the half-inhibitory concentration (IC50) came to 26.3 nM.

For `C=CCCCC[N@+]1(C)C2CCC1C[C@H](CC(C#N)(c1ccccc1)c1ccccc1)C2` [listing 2 of 2 here], in [1], the Kb was less than 0.01 nM. Moreover, the IC50 in series [2] is less than 10 nM.

For the compound `C[N@+]1(CCCOc2ccccc2)C2CCC1C[C@@H](CC(C#N)(c1ccccc1)c1ccccc1)C2`, the Kb in series [1] is less than 0.01 nM. For the same compound, the half-inhibitory concentration (IC50) in series [2] was less than 10 nM.

As to `CCC[N+]1(C)[C@@H]2CC[C@H]1C[C@@H](CC(C#N)(c1ccccc1)c1ccccc1)C2` (mixture of isomers), in series [1], the Kb was 0.0501 nM. Moreover, the IC50 in series [2] is less than 10 nM.

On to `C[N+]1(Cc2ccccc2)[C@@H]2CC[C@H]1C[C@@H](CC(C#N)(c1ccccc1)c1ccccc1)C2` (mixture of isomers), for which, in series [2], the IC50 is 318 nM.

Regarding `C[N@+]1(CCOCc2ccccc2)C2CCC1C[C@@H](CC(C#N)(c1ccccc1)c1ccccc1)C2`, the Kb in [1] is less than 0.01 nM. Further, the IC50 in [2] is less than 10 nM.

For the origin of these results see ChEMBL document CHEMBL2021865, “Design, synthesis and structure-activity relationship of N-substituted tropane muscarinic acetylcholine receptor antagonists” (Bioorg Med Chem Lett, 2012).
